Data on one molecule can be found in ChEMBL document CHEMBL4261642, “Design, synthesis, and ex vivo evaluation of a selective inhibitor for retinaldehyde dehydrogenase enzymes” (Bioorg Med Chem, 2018).

Assay [1] has as its target T1, Retinal dehydrogenase 2 (Gallus gallus) (UniProt O93344).
T1 sequence (whole entry): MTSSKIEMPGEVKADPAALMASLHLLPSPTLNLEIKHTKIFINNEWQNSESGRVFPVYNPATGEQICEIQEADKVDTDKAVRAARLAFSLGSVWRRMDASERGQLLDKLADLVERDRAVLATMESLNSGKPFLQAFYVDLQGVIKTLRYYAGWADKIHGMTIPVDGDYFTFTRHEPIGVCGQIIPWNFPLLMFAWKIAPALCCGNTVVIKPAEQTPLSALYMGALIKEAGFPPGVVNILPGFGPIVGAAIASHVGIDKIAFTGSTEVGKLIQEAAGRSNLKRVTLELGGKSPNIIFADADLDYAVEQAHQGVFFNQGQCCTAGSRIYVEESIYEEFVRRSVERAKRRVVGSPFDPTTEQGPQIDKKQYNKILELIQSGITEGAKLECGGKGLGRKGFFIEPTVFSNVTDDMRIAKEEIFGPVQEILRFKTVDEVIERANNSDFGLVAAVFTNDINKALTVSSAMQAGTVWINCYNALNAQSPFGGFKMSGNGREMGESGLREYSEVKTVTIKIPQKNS
Briefly: Inhibition of N-terminal His6-tagged recombinant chick RALDH2 expressed in Escherichia coli BL21(DE3) cells at 250 nM using RAL as substrate assessed as remaining activity preincubated for 5 mins followed by all-trans-retinaldehyde and substrate addition measured after 30 mins in presence of NAD+ by fluorescence assay. In short, it runs like this:
(§1)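 Chick RALDH2 (91 nM) pre-incubated with 250 nM inhibitor for 0–80 min at 37°C, alone or with 250 μM retinaldehyde or 250 μM NAD+. Reaction then started with the missing substrate and/or cofactor (250 μM retinaldehyde, 4 mM NAD), 30 min at 37°C. Fluorimetric NADH; % activity remaining. Triplicates.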

Assay [2] has as its target T1, Retinal dehydrogenase 2 (Gallus gallus). Nature of the assay: Inhibition of N-terminal His6-tagged recombinant chick RALDH2 expressed in Escherichia coli BL21(DE3) cells at 25 nM using RAL as substrate assessed as remaining activity preincubated for 20 mins followed by compound washout by ultrafiltration and subsequent addition of substrate and measured after 30 mins in presence of NADH by fluorescence assay (reference value: 100.0 +/- 11.57%). The method, boiled down: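 Chick RALDH2 (91 nM) pre-incubated 20 min with 0–50 nM inhibitor. Unbound inhibitor removed by ultrafiltration before adding 250 μM retinaldehyde and 4 mM NAD+, 30 min at 37°C. NADH measured fluorimetrically. Activity expressed as % of vehicle. Triplicates; one-way ANOVA with Bonferroni test.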

For assay [3], the species on record is Gallus gallus. Briefly: Inhibition of N-terminal His6-tagged recombinant chick RALDH3 expressed in Escherichia coli BL21(DE3) cells at 100 nM using RAL as substrate assessed as Km preincubated for 20 mins followed by substrate addition and measured after 30 mins in presence of NADH by fluorescence assay (reference value: 84.45 +/- 30.99 microM).
The target in assay [4] is T1, Retinal dehydrogenase 2 (Gallus gallus). Nature of the assay: Inhibition of N-terminal His6-tagged recombinant chick RALDH2 expressed in Escherichia coli BL21(DE3) cells at 250 nM using RAL as substrate assessed as remaining activity preincubated for 80 mins followed by all-trans-retinaldehyde and substrate addition measured after 30 mins in presence of NAD+ by fluorescence assay. The method, boiled down:
as §1

The subject of assay [5] is HEK293. Nature of the assay: Cytotoxicity against doxycycline-inducible chicken RALDH2 expressing HEK293 cells by measuring ATP production after 24 hrs by CelTiter-Glo assay. The format is cell-based. Conditions: Homo sapiens, HEK293, 24 h. The method, boiled down: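 (Dox)RALDH2-eGFP HEK293 cells seeded at 10,000/well in DMEM + 10% FBS for 24 h, then switched to DMEM with 0.1% FBS containing 0–50 μM compound in DMSO (<0.5%) for 24 h at 37°C, 5% CO2. ATP read by luminescence and expressed as % of vehicle (0.5% DMSO) control. Two experiments, n = 5 per concentration.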

For another assay, the target named is T2, Retinal dehydrogenase 2 (Homo sapiens, UniProt O94788).
T2 sequence (O94788 whole entry): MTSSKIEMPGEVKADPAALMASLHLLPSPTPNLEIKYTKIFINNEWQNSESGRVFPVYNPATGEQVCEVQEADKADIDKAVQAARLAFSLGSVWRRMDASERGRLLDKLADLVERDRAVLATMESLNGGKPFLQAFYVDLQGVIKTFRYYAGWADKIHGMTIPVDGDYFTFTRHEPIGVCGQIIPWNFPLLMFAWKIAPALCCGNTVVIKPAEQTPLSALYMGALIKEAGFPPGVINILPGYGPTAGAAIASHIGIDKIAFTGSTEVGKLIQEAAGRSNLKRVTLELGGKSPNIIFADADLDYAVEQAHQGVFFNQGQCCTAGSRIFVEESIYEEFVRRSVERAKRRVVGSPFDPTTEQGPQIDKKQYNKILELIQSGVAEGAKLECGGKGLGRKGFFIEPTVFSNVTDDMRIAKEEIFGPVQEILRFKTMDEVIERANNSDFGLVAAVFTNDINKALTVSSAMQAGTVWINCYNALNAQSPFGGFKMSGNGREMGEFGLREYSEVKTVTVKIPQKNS
Briefly: Inhibition of N-terminal His6-tagged recombinant human RALDH2 using RAL as substrate measured after 30 mins in presence of NADH by Morrison's plot analysis. In short, it runs like this: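 Ki obtained by fitting the Morrison tight-binding equation to the 20-min pre-incubation retinaldehyde/NADH fluorescence inhibition data. Inputs were enzyme concentration (RALDH1 0.358, RALDH2 0.091, RALDH3 0.355, hRALDH2 0.176 μM), substrate concentration and Km. Triplicates from 3–5 independent experiments.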

For assay [6], the species on record is Gallus gallus. Briefly: Inhibition of N-terminal His6-tagged recombinant chick RALDH3 expressed in Escherichia coli BL21(DE3) cells at 500 nM using RAL as substrate assessed as Km preincubated for 20 mins followed by substrate addition and measured after 30 mins in presence of NADH by fluorescence assay (reference value: 84.45 +/- 30.99 microM).
Assay [7] relates to HEK293. Briefly: Cytotoxicity against doxycycline-inducible chicken RALDH2 expressing HEK293 cells by measuring DNA content after 24 hrs in presence of proteinase K by Pico-green dye-based fluorescence assay. The format is functional, cell-based. Conditions: Homo sapiens, HEK293, 24 h. In short, it runs like this:
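Doxycycline-induced (Dox)RALDH2-eGFP HEK293 cells treated with compound in low-serum DMEM. Homogenate aliquots taken before ultracentrifugation were digested with proteinase K (0.05% w/v in 10 mM EDTA, 0.1 M sodium phosphate pH 6.5) at 60°C overnight. DNA measured by PicoGreen fluorescence. Toxicity curves span 0.01–50 μM over 24 h. Two experiments, n = 5 per concentration.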

Assay [8] concerns the target T1, Retinal dehydrogenase 2 (Gallus gallus). Briefly: Inhibition of RALDH2 in choroidal cytosol fraction from control chick assessed as inhibition of ATRA synthesis at 0.1 to 6 uM pre-incubated for 20 mins followed by […] addition and measured after 30 mins by HPLC analysis.

Turning to `CC1=C(/C=C/C(C)=C/C=C/C(C)=C/C(=O)C(Cl)Cl)C(C)(C)CCC1`, the Activity amounted to 39.2% in assay [1], 33% in assay [2] and 16.5% in assay [4]. In addition, the Km (in general, the substrate concentration at which the rate is half of its maximum) in the assay filed under Gallus gallus [3] is 52.7 µM; in the assay filed under Gallus gallus [6], 26.9 µM. Besides, the IC50 (commonly the concentration needed to halve the response being measured) stood at 3090 nM with HEK293 [5] and 2940 nM in the assay on HEK293 [7]. Besides, on Retinal dehydrogenase 2, the Ki (commonly the equilibrium dissociation constant of an inhibitor or competing ligand from its target) stood at 64.3 nM. Besides, in assay [8], the inhibition (as a rule, the drop in the measured response relative to a control, in per cent) was in the range of 92 to 99%.
